Measurements: ChEMBL document CHEMBL1151161, “Isolation from Eucalyptus occidentalis and identification of a new kaempferol derivative that induces apoptosis in human myeloid leukemia cells” (J Nat Prod, 2004)
Active and inactive are the calls of the source. The rule behind the calls is not given here.

Tests used:
[1] = test system: HL-60; assay: Cytotoxicity against human HL60 cells after 72 hrs by MTT assay; format: functional, cell-based; details: HL-60, 72 h
Summary of the method: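 HL-60 cells kept in RPMI-1640 with 10% heat-inactivated FBS at 37 °C and 5% CO2, resuspended in fresh medium 24 h before treatment. Cells at 1×10^4/well were exposed continuously to a concentration series for 72 h at 37 °C, with final DMSO ≤0.5%. Read-out was MTT reduction at OD 570 nm as % of DMSO control. IC50 was curve-fitted for each experiment; points were triplicates.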

[2] = test system: HL-60; assay: Induction of apoptosis in human HL60 cells assessed as morphological changes at 30 uM after 12 hrs by Hoechst 33258 staining based fluorescence microscopy; format: functional, cell-based
Summary of the method: (§1)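 HL-60 cells were treated for 12 h at 10–30 µM, with 10 µM etoposide as positive control. Cells were fixed in 3% paraformaldehyde for 10 min, then stained with 10 µg/mL Hoechst 33258 for 30 min at 37 °C. Nuclei with condensed or fragmented chromatin were scored as apoptotic, counting ≥500 cells per sample, in triplicate.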

[3] = test system: HL-60; assay: Induction of apoptosis in human HL60 cells assessed as morphological changes after 12 hrs by Hoechst 33258 staining based fluorescence microscopy; format: functional, cell-based; summary of the method: as §1
[4] = test system: HL-60; assay: Induction of apoptosis in human HL60 cells at 30 uM after 12 hrs by Hoechst 33258 staining based fluorescence microscopy; format: functional; summary of the method: as §1
[5] = test system: HL-60; assay: Induction of apoptosis in human HL60 cells assessed as induction of DNA cleavage at 10 uM after 12 hrs by gel electrophoresis; format: functional, cell-based
Summary of the method: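 HL-60 cells (1×10^6) were lysed in Tris pH 8.0/EDTA/0.5% SDS with RNase A for 1 h at 37 °C, then proteinase K for 2 h at 50 °C. DNA was phenol-chloroform extracted and run on 2% agarose with ethidium bromide staining. The legend gives 24 h treatment while the text gives 12 h.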

[6] = test system: HL-60; assay: Induction of apoptosis in human HL60 cells assessed as induction of PARP1 cleavage after 6 hrs by Western blot; format: functional, cell-based
Summary of the method: (§2)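 About 7×10^5 exponentially growing HL-60 cells were treated at 37 °C for 6 or 24 h. Lysates in Hepes/NaCl/NP-40 buffer with protease inhibitors were cleared at 10 000g. 50 µg protein was run on 7.5% SDS-PAGE and probed with anti-PARP-1 (1:1000), with ECL detection. The 85 kDa fragment versus the 116 kDa intact band was the apoptosis marker.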

[7] = test system: HL-60; assay: Induction of apoptosis in human HL60 cells assessed as induction of PARP1 cleavage after 24 hrs by Western blot; format: functional, cell-based; summary of the method: as §2
[8] = test system: HL-60; assay: Induction of apoptosis in human HL60 cells assessed as fold increase in caspase 3 activation at 30 uM relative to control; format: functional
Summary of the method: (§3)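 HL-60 cells were exposed for 12 h to 1–30 µM. Lysates were made in Hepes pH 7.4/DTT/CHAPS buffer and protein was measured by Bradford. About 20 µg protein was incubated at 37 °C with DEVD-pNA (caspase-3) or IETD-pNA (caspase-8). Net A405 increase was expressed as fold over untreated control, in duplicate.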

[9] = test system: HL-60; assay: Induction of apoptosis in human HL60 cells assessed as fold increase in caspase 8 activation at 10 uM relative to control; format: functional; summary of the method: as §3
[10] = test system: HL-60; assay: Induction of apoptosis in human HL60 cells assessed as cytochrome release at 10 uM by Western blot; format: functional, cell-based
Summary of the method: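 Exponentially growing HL-60 cells were treated for 6 h. The cytosolic fraction was obtained by hypotonic sucrose-buffer swelling on ice, needle lysis, a 1000g spin, then 105 000g for 45 min at 4 °C. 50 µg cytosolic protein was run on SDS/15% PAGE and immunoblotted with anti-cytochrome c (1:250), with ECL detection.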

SMILES | IC50 [1] | Activity [2] | Activity [3] | Activity [4] | Activity [5] | Activity [6] | Activity [7] | fold change (FC) [8] | fold change (FC) [9] | Activity [10]
COc1ccc(-c2oc3c(C)c(O)c(C)c(O)c3c(=O)c2OC)cc1 | 1.7 µM | Active | Dose-dependent effect | 47.8% | Active | Active | Active | 1.9 | 3.7 | Active
COc1c(-c2ccc(O)cc2)oc2c(C)c(O)c(C)c(O)c2c1=O | 7.4 µM | Active | Dose-dependent effect | 26.6% | Active | – | Active | – | – | Active
